A short description of data set [1]: Cytotoxicity against mouse peritoneal macrophages assessed as decrease in cell viability after 24 hrs by MTT assay. It is filed as cell-based, Peritoneal macrophage. The method in brief: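 Peritoneal macrophages (1 × 10^5/well) in RPMI 1640 with 10% FBS, 25 mM HEPES and 2 mM L-glutamine were pre-incubated 4 h. They were then exposed to compounds for 24 h at 37 °C, 5% CO2. Viability was read by MTT; CC50 determined.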
On the technique in general: Tetrazolium assays rely on reduction of a dye to a coloured formazan, in cell work by metabolically active cells.

For data set [2], the system named is Leishmania amazonensis. Briefly: Antileishmanial activity against promastigote stage of Leishmania amazonensis MPRO/BR/1972/M1841-LV-79 assessed as parasite growth inhibition after 72 hrs by MTT assay. Particulars: MPRO/BR/1972/M1841-LV-79, 72 h. It is filed as functional, organism-based. The method in brief: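 Promastigotes at 1 × 10^7/mL in LIT + 10% FBS were exposed 72 h at 28 °C to ten concentrations, 0.5–100 µM (final DMSO 0.1%). Viability was read by MTT, with formazan dissolved in SDS-HCl and absorbance at 570 nm. Run in triplicate; IC50 from nonlinear regression.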

Data set [3] is described as follows: Safety index, ratio of CC50 for mouse peritoneal macrophages to IC50 for Leishmania amazonensis MPRO/BR/1972/M1841-LV-79 amastigotes infected in mouse peritoneal macrophages. It is filed as toxicity. Particulars: read-out: Ratio CC50/IC50.
Data set [4] has as its system Leishmania amazonensis. Briefly: Antileishmanial activity against promastigote stage of Leishmania amazonensis MPRO/BR/1972/M1841-LV-79 infected in Balb/c mouse assessed as decrease in plasma alkaline phosphatase level at 2 mg/kg, ip administered once daily for 15 days measured post-last dose. It is filed as organism-based. The note with it: in vivo, 360 h. The method in brief:
(§1)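 Female BALB/c mice (4 weeks old, 5 per group) were infected in the left hind footpad with 1 × 10^7 parasites/mL of infective promastigotes. After six weeks they received daily ip doses for 15 days: 0.13 or 0.25 mg/kg/day (from DMSO stock in PBS, 0.1% DMSO), AmpB 2 mg/kg/day in sterile water, or PBS. Controls were untreated infected and uninfected mice. At end of treatment, plasma bilirubin, AST, ALT, ALP, urea and creatinine were measured with commercial kits.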

The subject of data set [5] is Leishmania amazonensis. Put plainly: Antileishmanial activity against promastigote stage of Leishmania amazonensis MPRO/BR/1972/M1841-LV-79 infected in Balb/c mouse assessed as decrease in plasma alanine aminotransferase level at 2 mg/kg, ip administered once daily for 15 days measured post-last dose. It is filed as functional, organism-based. The method in brief: as §1

Data set [6] relates to Leishmania amazonensis. Briefly: Antileishmanial activity against promastigote stage of Leishmania amazonensis MPRO/BR/1972/M1841-LV-79 infected in Balb/c mouse assessed as decrease in plasma aspartate aminotransferase level at 2 mg/kg, ip administered once daily for 15 days measured post-last dose. It is filed as functional, organism-based. In a few lines: as §1
Data set [7] is described as follows: Toxicity in Balb/c mouse infected with promastigote stage of Leishmania amazonensis MPRO/BR/1972/M1841-LV-79 assessed as change in body weight at 2 mg/kg, ip administered once daily for 15 days measured during compound dosing. It is filed as organism-based. The note with it: in vivo, 360 h.
The subject of data set [8] is Leishmania amazonensis. Put plainly: Antileishmanial activity against promastigote stage of Leishmania amazonensis MPRO/BR/1972/M1841-LV-79 infected in Balb/c mouse assessed as reduction in volume of foot lesions at 2 mg/kg, ip administered once daily for 15 days measured every 5 days during compound dosing by caliper method. It is filed as functional, organism-based. The method in brief: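 Infected BALB/c mice (5 per group) were dosed daily ip for 15 days, starting six weeks after footpad inoculation: 0.13 or 0.25 mg/kg/day, AmpB 2 mg/kg/day, or PBS. Foot lesion thickness was measured with a dial caliper every 5 days.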

Data set [9] has as its system Leishmania amazonensis. Put plainly: Antileishmanial activity against promastigote stage of Leishmania amazonensis MPRO/BR/1972/M1841-LV-79 infected in Balb/c mouse assessed as reduction in parasitic load at 2 mg/kg, ip administered once daily for 15 days by limiting dilution method relative to control. It is filed as functional. Set-up: scale not given: the % may be the effect or the level left. The method in brief: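 Footpad-infected female BALB/c mice (1 × 10^7 parasites/mL promastigotes; 5 per group) were treated from six weeks post-infection. Dosing was daily ip for 15 days: 0.13 or 0.25 mg/kg/day (PBS, 0.1% DMSO), AmpB 2 mg/kg/day, or PBS vehicle. Skin-lesion parasite burden was quantified after treatment by limiting dilution and compared with untreated infected mice. Data are mean ± SD.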

The nature of data set [10]: Safety index, ratio of CC50 for mouse peritoneal macrophage to IC50 for promastigote stage of Leishmania amazonensis MPRO/BR/1972/M1841-LV-79. It is filed as toxicity. Particulars: read-out: Ratio CC50/IC50.
Data set [11] deals with Leishmania amazonensis. Briefly: Antileishmanial activity against promastigote stage of Leishmania amazonensis MPRO/BR/1972/M1841-LV-79 infected in Balb/c mouse assessed as increase in plasma bilirubin level at 2 mg/kg, ip administered once daily for 15 days measured during compound dosing. It is filed as functional, organism-based.
For data set [12], the system named is Leishmania amazonensis. Put plainly: Antileishmanial activity against Leishmania amazonensis MPRO/BR/1972/M1841-LV-79 amastigotes infected in mouse peritoneal macrophages assessed as reduction in number of intracellular amastigotes at 25 uM after 72 hrs by Giemsa staining-based microscopic method relative to control. It is filed as functional. Details: scale not given: the % may be the effect or the level left. In a few lines:
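Infected peritoneal macrophages were treated with 25 µM of each compound, pentamidine or AmpB for 72 h. The infection index (% infected macrophages × amastigotes per infected macrophage) was compared with untreated infected cells. Data are given as mean ± SD.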

Data set [13] relates to Leishmania amazonensis. Put plainly: Antileishmanial activity against Leishmania amazonensis MPRO/BR/1972/M1841-LV-79 amastigotes infected in mouse peritoneal macrophages assessed as parasite growth inhibition after 24 hrs by Giemsa staining-based microscopic method. It is filed as functional, organism-based. The note with it: MPRO/BR/1972/M1841-LV-79, 24 h. The method in brief:
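Peritoneal macrophages (3 × 10^5/well on coverslips, RPMI 1640 + 10% FBS) adhered 4 h at 37 °C, 5% CO2, then infected with stationary-phase promastigotes at 5:1 for 4 h. After washing, cells were cultured 18 h, then treated 24 h with compounds or reference drugs. Cells were methanol-fixed and Giemsa-stained. Infection index = % infected macrophages × mean amastigotes per infected cell. IC50 was fitted by regression.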

A short description of data set [14]: Renal toxicity in Balb/c mouse infected with promastigote stage of Leishmania amazonensis MPRO/BR/1972/M1841-LV-79 assessed as change in plasma creatinine level at 2 mg/kg, ip administered once daily for 15 days measured post-last dose. The note with it: in vivo, 360 h. It is filed as organism-based. In a few lines: as §1
Data set [15] is described as follows: Renal toxicity in Balb/c mouse infected with promastigote stage of Leishmania amazonensis MPRO/BR/1972/M1841-LV-79 assessed as change in plasma urea level at 2 mg/kg, ip administered once daily for 15 days measured post-last dose. Particulars: in vivo, 360 h. It is filed as organism-based. In a few lines:
as §1

Calls of active or inactive are those of the source. No cut-off for these calls is given here.

These results are taken from ChEMBL document CHEMBL4346679, “N, N', N″-trisubstituted guanidines: Synthesis, characterization and evaluation of their leishmanicidal activity” (Eur J Med Chem, 2019).

Take `C[C@@H]1[C@H](O)[C@@H](C)/C=C/C=C/C=C/C=C/C=C/C=C/C=C/[C@H](O[C@@H]2O[C@H](C)[C@@H](O)[C@H](N)[C@@H]2O)C[C@@H]2O[C@](O)(C[C@@H](O)C[C@@H](O)[C@H](O)CC[C@@H](O)C[C@@H](O)CC(=O)O[C@H]1C)C[C@H](O)[C@H]2C(=O)O` [AMPHOTERICIN B]: the 50% cytotoxic concentration (CC50) at 24 h in [1] was 23.1 µM. The IC50 was 3.2 µM in the data set on Leishmania amazonensis [2] and 4.92 µM with Leishmania amazonensis [13]. The selectivity ratio in data set [3] stood at 4.7; in data set [10], 7.2. The Activity entry in the data set with Leishmania amazonensis [4] is “Active”; in data set [7], “Non-Toxic”; in the data set on Leishmania amazonensis [9], 41%; in the data set on Leishmania amazonensis [12], 84%; in data set [14], “Non-Toxic”; in data set [15], “Non-Toxic”. Moreover, the result in the data set with Leishmania amazonensis [5], in the data set on Leishmania amazonensis [6], in the data set on Leishmania amazonensis [8] and with Leishmania amazonensis [11] was Active.

One may read the CC50 as the concentration giving 50% cytotoxicity. For orientation: IC50 means the concentration that gives 50% inhibition.
